Molecules are shown by their SMILES.

Assay type in all cases: functional
Experiment [1] deals with Mus musculus. Nature of the experiment: Percent inhibition against M5076 mouse reticulum cell sarcoma after administration at 10 mg/kg orally on day 20. The conditions noted are these: M5076, 480 h, route oral. The method, boiled down:
(§1)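 Female BD2F1 mice (7-8 weeks, 20-25 g) were given 1 × 10^6 viable M5076 cells s.c. in the axillary region. Drug in saline or 5% DMA/0.5% CMC was given orally on days 1, 4, 7, 10, 13 and 16, with six mice per group and untreated controls. Tumor volume = 0.5 × length × width². Inhibition on day 20 = (1 − Vt/Vc) × 100.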

Experiment [2] has as its system Mus musculus. Briefly: Tested for 60-day survivors after administration at 20 mg/kg orally in M5076 mouse reticulum cell sarcoma. The conditions noted are these: route oral. The gist of the method: (§2)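 Female BD2F1 mice were implanted s.c. with 1 × 10^6 M5076 cells and dosed orally on days 1, 4, 7, 10, 13 and 16. Vehicle was saline or 5% DMA in 0.5% CMC. Groups had six mice (three at 400 mg/kg), with nine untreated controls. The number of mice alive at 60 days was counted.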

For experiment [3], the system named is Mus musculus. Briefly: Percent treated was determined after administration at 30 mg/kg orally. The conditions noted are these: route oral. The method, boiled down:
(§3)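 In female BD2F1 mice bearing s.c. M5076 sarcoma (1 × 10^6 cells), drug was given orally on days 1, 4, 7, 10, 13 and 16, with six mice per treated group and nine untreated controls. T/C (%) = median survival day of treated mice / median survival day of untreated controls × 100.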

The test system of experiment [4] is Mus musculus. Nature of the experiment: Weight change in M5076 mouse reticulum cell sarcoma after administration at 30 mg/kg orally. As to conditions: route oral. The gist of the method: (§4)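 Mice were female BD2F1 bearing s.c. M5076 sarcoma (1 × 10^6 cells) and given oral drug on days 1, 4, 7, 10, 13 and 16. Body weight change (g) = average body weight on day 20 minus average on day 1.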

For experiment [5], the system named is Mus musculus. Briefly: Weight change in M5076 mouse reticulum cell sarcoma after administration at 50 mg/kg orally. As to conditions: route oral. The method, boiled down:
as §4

The test system of experiment [6] is Mus musculus. Nature of the experiment: Tested for 60-day survivors after administration at 40 mg/kg orally in M5076 mouse reticulum cell sarcoma. As to conditions: route oral. The gist of the method: as §2
For experiment [7], the system named is Mus musculus. Briefly: Percent inhibition against M5076 mouse reticulum cell sarcoma after administration at 40 mg/kg orally on day 20. The conditions noted are these: M5076, 480 h, route oral. The gist of the method: as §1
Experiment [8] concerns Mus musculus. Nature of the experiment: Percent inhibition against M5076 mouse reticulum cell sarcoma after administration at 20 mg/kg orally on day 20. As to conditions: M5076, 480 h, route oral. The method, boiled down:
as §1

For experiment [9], the system named is Mus musculus. Nature of the experiment: Tested for 60-day survivors after administration at 10 mg/kg orally in M5076 mouse reticulum cell sarcoma. As to conditions: route oral. The method, boiled down: as §2
In experiment [10] the test system is Mus musculus. Briefly: Tested for 60-day survivors after administration at 50 mg/kg orally in M5076 mouse reticulum cell sarcoma. As to conditions: route oral. The method, boiled down: as §2
Experiment [11] concerns Mus musculus. Briefly: Weight change in M5076 mouse reticulum cell sarcoma after administration at 10 mg/kg orally. The conditions noted are these: route oral. The gist of the method:
as §4

The test system of experiment [12] is Mus musculus. Briefly: Percent treated was determined after administration at 10 mg/kg orally. The conditions noted are these: route oral. The method, boiled down: as §3
The subject of experiment [13] is Mus musculus. Briefly: Percent inhibition against M5076 mouse reticulum cell sarcoma after administration at 50 mg/kg orally on day 20. The conditions noted are these: M5076, 480 h, route oral. The method, boiled down:
as §1

In experiment [14] the test system is Mus musculus. Nature of the experiment: Percent treated was determined after administration at 50 mg/kg orally. As to conditions: route oral. The gist of the method:
as §3

Experiment [15] deals with Mus musculus. Nature of the experiment: Percent treated was determined after administration at 20 mg/kg orally. As to conditions: route oral. The gist of the method:
as §3

For experiment [16], the system named is Mus musculus. Briefly: Weight change in M5076 mouse reticulum cell sarcoma after administration at 40 mg/kg orally. The conditions noted are these: route oral. The gist of the method:
as §4

The subject of experiment [17] is Mus musculus. Nature of the experiment: Percent inhibition against M5076 mouse reticulum cell sarcoma after administration at 30 mg/kg orally on day 20. The conditions noted are these: M5076, 480 h, route oral. The gist of the method:
as §1

In experiment [18] the test system is Mus musculus. Nature of the experiment: Weight change in M5076 mouse reticulum cell sarcoma after administration at 20 mg/kg orally. As to conditions: route oral. The gist of the method: as §4
Experiment [19] has as its system Mus musculus. Nature of the experiment: Tested for 60-day survivors after administration at 30 mg/kg orally in M5076 mouse reticulum cell sarcoma. As to conditions: route oral. The gist of the method: as §2
In experiment [20] the test system is Mus musculus. Nature of the experiment: Percent treated was determined after administration at 40 mg/kg orally. The conditions noted are these: route oral. The method, boiled down:
as §3

Turning to `O=c1[nH]cc(F)c(=O)[nH]1` [FLUOROURACIL], in the experiment on Mus musculus [1], 10 mg/kg produced 1% inhibition in vivo. The Survivors in the experiment with Mus musculus [2], in the experiment with Mus musculus [6], with Mus musculus [9], with Mus musculus [10] and with Mus musculus [19] was 6 in each case. Moreover, the T/C (commonly the result in the treated group divided by that in the control group, in per cent) came to 86% in the experiment on Mus musculus [3]; 94% in the experiment with Mus musculus [12]; 79% in the experiment on Mus musculus [14]; 85% in the experiment with Mus musculus [15]; 79% in the experiment on Mus musculus [20]. Besides, the Weight change with Mus musculus [4] is 2.4 g; in the experiment with Mus musculus [5], 1.4 g; with Mus musculus [11], 2.4 g; in the experiment with Mus musculus [16] it was 2.1 g; in the experiment with Mus musculus [18] it was 2.2 g. For the same molecule, the inhibition in vivo (commonly the relative decrease from the control value, in per cent) at 40 mg/kg with Mus musculus [7] turned out to be 17%. For the same molecule, the inhibition in vivo at 20 mg/kg in the experiment with Mus musculus [8] turned out to be 6%. The molecule further yielded an inhibition in vivo at 50 mg/kg in the experiment on Mus musculus [13] of 28%. Also, the inhibition in vivo at 30 mg/kg with Mus musculus [17] was determined as 9%.

(Values after ChEMBL document CHEMBL1126568, “Nucleosides and nucleotides. 122. 2'-C-cyano-2'-deoxy-1-beta-D-arabinofuranosylcytosine and its derivatives. A new class of nucleoside with a broad antitumor spectrum” (J Med Chem, 1993).)
